For this series, the system named is MS2 coat protein. In words: apparent Kd, MS2 coat protein; higher = weaker binding; RNA-MaP array; theophylline 2 mM where present. The method, boiled down:
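Two titrations, one without ligand and one with constant ligand, were run with SNAP-549-labelled MS2 coat protein from 0.7 or 1.5 nM, doubling to 3 µM. The targets were designs transcribed by stalled E. coli RNA polymerase on Illumina sequencing-chip clusters, in 100 mM Tris-HCl pH 7.5, 80 mM KCl, 4 mM MgCl2, BSA, DTT, yeast tRNA and Tween-20. The apparent Kd is the median of filtered per-cluster binding-curve fits, with green signal normalised to red-channel RNA signal and control-cluster median Fmax.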

The mark [1] stands for this setting: designed as: ON switch for theophylline, no ligand.
Where [2] appears, read: ligand present: theophylline, designed as: ON switch for theophylline.
[3] abbreviates: designed as: OFF switch for theophylline, no ligand.
Where [4] appears, read: ligand present: theophylline, designed as: OFF switch for theophylline.

19 sequences from the EternaBench riboswitch data can be followed below.

What is called apparent Kd is the concentration giving half-maximal binding under the conditions of the assay.

Turning to “UGUAACAUGAGGAUCACCCAUGUGAGUGAUACCAGAUUAGUAGUAGUCCCUUGGCAGCAUAUUGGGCGAGUGUAUAGUCUAUGCG”, the “apparent Kd” value runs as follows: under setting [1], 165 nM; under setting [2], 221 nM.
As to “GCACGACAUGAGGAUCACCCAUGUGCAGAUACCAGUAAUGUAUAUUACCCUUGGCAGCUGAGUAGAUCUGGAGGGCUAUAGGUAA”, the “apparent Kd” value is, setting by setting: under setting [1], 13.8 nM; under setting [2], 20.8 nM.
For the sequence “UCUACAUGAGGAUCACCCAUGUGCCAUGAUACCAGACAUGAAAAUGUCCCUUGGCAGCAUGGGUAGCGCAUCCGAAAGGAUGCGU”, the “apparent Kd” value by setting is: under setting [1], 32.2 nM; under setting [2], 657 nM.
Take “AUUUAUUGUCGUGAUACCAGACAUACAUGAGGAUCACCCAUGUUAAGUAACUUUUUUCAGGUCCCUUGGCAGCACUUUUUAAUUA”: the “apparent Kd” value runs as follows: under setting [1], 17.3 nM; under setting [2], 13.9 nM.
Take “GCUGUAAGUGCAGAUACCAGCAAGUGAUAUUUCAUAUGACAUGAGGAUCACCCAUGUAACUGCCCUUGGCAGCUGCACUUACAGC”: the “apparent Kd” value was 213 nM under setting [1] and 24.9 nM under setting [2].
The like results for “AGGAAACAACAUGAGGAUCACCCAUGUGAUACCAGUAUCAAAAGAUACCCUUGGCAGCACACAUGACAUGAGGAUCACCCAUGUA” were, in that order, 41.4 nM and 84.4 nM.
Turning to “GGUGAUCCGUAUCACCGGAUCACCGGUGAUACCAGCAUCGAAAGAUGCCCUUGGCAGCACCAACAUGAGGAUCACCCAUGUAAUA”, the “apparent Kd” value was 165 nM under setting [1] and 26.4 nM under setting [2].
The corresponding values for “UACACAUGACAUGAUACCAGCCCAUGUGAACAUGAGGAUCACCCAUGUAUGAGGACAUGAGGCCCUUGGCAGCAUGUAUACAUGA” are 10.2 nM and 10.2 nM.
In the case of “GAUGAACUAUUUGAUACCAGACUACAUGAGGAUCACCCAUGUGAGUUUCGUCCUCUGCCAGUCCCUUGGCAGCAAAUAGUUUAUC”, the “apparent Kd” value is, setting by setting: under setting [3], 18.9 nM; under setting [4], 194 nM.
Consider “AAGCUGACAAGAAGGUGUUCCUAAGCUGAUACCAGCCUGGAAACAGGCCCUUGGCAGCAGCACAUGAGGAUCACCCAUGUAAUAA”, for which the “apparent Kd” value under setting [3] was 118 nM and the “apparent Kd” value under setting [4] was determined as 79.2 nM.
In the case of “CUCCGAGGCUAUACUAUACGCCUUUGUGAUACCAGAAUAAAUAUAUUCCCUUGGCAGCAUCACAUGAGGAUCACCCAUGUGCCAU”, the “apparent Kd” value stood at 11.7 nM under setting [1] and 18 nM under setting [2].
“GAUGAACUAUUUGAUACCAGACUACAUGAGGAUCACCCAUGUGAGUUUAUACUUCUGUCAGUCCCUUGGCAGCAAAUAGUUUAUC”: the “apparent Kd” value under setting [3] turned out to be 19.2 nM and the “apparent Kd” value under setting [4] is 123 nM.
On to “UGUAUGUGAUUUGAUACCAGACCAGCUGGUGGUACAUGAGGAUCACCCAUGUAGGUUUGGGUCCCUUGGCAGCAAAUCGCAUACU”, for which the “apparent Kd” value came to 47.9 nM under setting [1] and 30 nM under setting [2].
As to “ACUCGGUAUGUCUAAUACCGAGAGUAUGAUACCAGUAUGGUGACAUACCCUUGGCAGCAUGGGACAUGAGGAUCACCCAUGUGUU”, the “apparent Kd” value reads like this: under setting [1], 538 nM; under setting [2], 505 nM.
The like results for “AUAACAUGAGGAUCACCCAUGUAAGGUGAUACCAGACGAAGUAAAGUCCCUUGGCAGCACAAGUAAAGUUACGAAUAUUGAUAGA” were, in that order, 430 nM and 47.3 nM.
Turning to “UUAUUUAUAAUGGAUACCAGUCGUAUGGCCCGGAAUCCUGACAUGAGGAUCACCCAUGUCGACCCUUGGCAGCUGUUAUGGGUUU”, the “apparent Kd” value amounted to 14.5 nM under setting [3] and 24.6 nM under setting [4].
For “ACAUGAGGAUCACCCAUGUUCCUCAUUGAUACCAGUGAAUUUAGACGCCCUUGGCAGCGAGUUUUUUUAUAAGAAGUUUUUUUUU”, the “apparent Kd” value by setting is: under setting [3], 660 nM; under setting [4], 1310 nM.
For “UCUUUCUAUGUAGAUACCAGCAUGUUAUCUUUCUUUUGACAUGAGGAUCACCCAUGUAAAUGCCCUUGGCAGCUACAUUUUCUUU”, the “apparent Kd” value reads like this: under setting [1], 21.4 nM; under setting [2], 15.4 nM.
As to “UAUAUAUAUAUUGAUACCAGCAGAGAAAACGUUUAUCCUAACAUGAGGAUCACCCAUGUAUGCCCUUGGCAGCGGUAUAUAUAUA”, the “apparent Kd” value under setting [3] was determined as 25.7 nM and the “apparent Kd” value under setting [4] turned out to be 38 nM.
